From article PMC11022936 (Drug Metabolism and Disposition, 2023)
“And” between values parts separate entries of the source, which are not always exact repeats. Identical values can stand only once. Like-named read-outs stand apart in the source and are kept apart here.

What was measured:
[1] = assay type: in vivo, rat; details: for Total % of dose (total radioactivity in sample), feces / Total % of dose (total radioactivity in sample), urine / percentage of dose in feces / percentage of dose in urine: 0-48 h pool; for percentage of dose in feces / percentage of dose in urine: single oral 40 mg/kg; for concentration at 1 h / concentration at 3 h / concentration at 8 h: Han Wistar, rat, plasma, po; for administered dose recovered in feces (mean) / urinary excretion of administered dose (mean): intact male and female rats
[2] = Mouse 28-day repeat dose, plasma metabolite profiling; assay type: in vivo; details: mouse plasma AUC0-24h pool
[3] = Human MAD study, plasma AUC0-24h pools, metabolite concentrations; assay type: in vivo; details: human AUC0-24h plasma pool
Outline: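 Plasma came from healthy male volunteers given unlabelled test compound once daily in a phase I multiple-ascending-dose study. Groups: 5 mg (day 10, n = 8), 10 mg (day 14, n = 8), 15 mg (day 10, n = 7). Samples were pooled time-proportionally across participants into one AUC0-24h pool per dose, protein-precipitated and run by LC-HRMS. DRE = summed concentrations of parent plus quantified metabolites.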

[4] = Fraction unbound in plasma, equilibrium dialysis; assay type: in vitro ADME; details: human plasma, 1 µmol/L, 37°C, 16 h, mean ± S.D., n = 3
Outline: (§1)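 Equilibrium dialysis used frozen pooled plasma (n>3 donors, K2-EDTA): human (mixed sex), rat (male Han Wistar), dog (male beagle). Plasma spiked with test compound at 0.1, 1.0 or 10 was dialysed against phosphate buffer pH 7.4 for 16 h at 37°C, in triplicate. Calibration standards were made in spiked plasma. fu = buffer concentration / plasma concentration. Recovery = total compound found after dialysis / total added.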

[5] = Fraction unbound in plasma, equilibrium dialysis; assay type: in vitro ADME; details: rat plasma, 10 µmol/L, 37°C, 16 h, mean ± S.D., n = 3
Outline: as §1

[6] = Fraction unbound in plasma, equilibrium dialysis; assay type: in vitro ADME; details: dog plasma, 10 µmol/L, 37°C, 16 h, mean ± S.D., n = 3
Outline: as §1

[7] = Rat 3-month repeated-dose GLP toxicity study; details: both, SD, in vivo, po, 125 mg/kg/day
[8] = Dog 3-month repeated-dose GLP toxicity study; details: both, in vivo, po, 100 mg/kg/day
[9] = test system: MPO; details: read-out: potency toward MPO (IC50); in vitro; ref Inghardt et al., 2022; cited from earlier work
[10] = ref Inghardt et al., 2022; cited from earlier work
[11] = rats; ref Inghardt et al., 2022; cited from earlier work
[12] = dogs; ref Inghardt et al., 2022; cited from earlier work
[13] = human; ref Tong et al., 2010; cited from earlier work
[14] = BDC male rats, oral, 0-24 h pool
[15] = female intact rats, oral 40 mg/kg
[16] = female intact rats, oral 40 mg/kg, 40 mg/kg
[17] = male intact rats, oral 40 mg/kg, 40 mg/kg
[18] = male intact rats, oral 40 mg/kg, listed as [^14C]AZD4831, 40 mg/kg

C[C@@H](N)c1cc(Cl)ccc1Cn1c(=S)[nH]c(=O)c2[nH]ccc21 [AZD4831, (R)-1-(2-(1-aminoethyl)-4-chlorobenzyl)-2-thioxo-2,3-dihydro-1H-pyrrolo[3,2-d]pyrimidin-4(5H)-one]
dose fraction excreted in bile within 0-24 hours ([1]; BDC female rats, oral 40 mg/kg): 10% | percent of administered dose in bile ([1]; BDC female rats, oral, 0-24 h pool): 0.2% | dose fraction excreted in bile within 0-24 hours ([1]; BDC male rats, oral 40 mg/kg): 21% | percent of administered dose in bile [1, 14]: < 0.1% | percent of dose in feces [1, 14]: 20% | percent of dose in urine [1, 14]: 26% | Sum % of dose (integrated radioactive peaks), feces [1, 15]: 35.5 % of dose | Sum % of dose (integrated radioactive peaks), urine [1, 15]: 31.3 % of dose | Total % of dose (total radioactivity in sample), feces [1, 16]: 43 % of dose | Total % of dose (total radioactivity in sample), urine [1, 16]: 34 % of dose | Total % of dose (total radioactivity in sample), urine ([1]; female intact rats, oral 40 mg/kg, listed as [^14C]AZD4831, 40 mg/kg): 34.4 % of dose | percentage of dose in feces ([1]; female intact rats, 40 mg/kg): 31 % of dose and 30.7 % of dose | percentage of dose in urine ([1]; female intact rats, 40 mg/kg): 30 % of dose and 30.3 % of dose | Sum µmol equiv/L (integrated radioactive peaks) in plasma ([1]; female rats, 1 h): 10.4 µmol equiv/L | Total µmol equiv/L (total radioactivity) in plasma ([1]; female rats, 1 h, oral): 12.5 µmol equiv/L | % of total radioactivity in plasma ([1]; female rats, 1 h, oral 40 mg/kg): 72.8 % of total | Sum µmol equiv/L (integrated radioactive peaks) in plasma ([1]; female rats, 3 h): 13.8 µmol equiv/L | Total µmol equiv/L (total radioactivity) in plasma ([1]; female rats, 3 h, oral): 15.9 µmol equiv/L | % of total radioactivity in plasma ([1]; female rats, 3 h, oral 40 mg/kg): 77.5 % of total | Sum µmol equiv/L (integrated radioactive peaks) in plasma ([1]; female rats, 8 h): 11.7 µmol equiv/L | Total µmol equiv/L (total radioactivity) in plasma ([1]; female rats, 8 h, oral): 13.4 µmol equiv/L | % of total radioactivity in plasma ([1]; female rats, 8 h, oral 40 mg/kg): 82.1 % of total | concentration at 1 h ([1]; female, 40 mg/kg): 9.1 µM | concentration at 3 h ([1]; female, 40 mg/kg): 12.3 µM | concentration at 8 h ([1]; female, 40 mg/kg): 11 µM | administered dose recovered in feces (mean) ([1]; intravenous): 46.9% | urinary excretion of administered dose (mean) ([1]; intravenous): 37.7% | administered dose recovered in feces (mean) ([1]; oral): 51.9% | urinary excretion of administered dose (mean) ([1]; oral): 32.0% | Sum % of dose (integrated radioactive peaks), feces ([1]; male intact rats, oral 40 mg/kg): 45.9 % of dose | Total % of dose (total radioactivity in sample), feces [1, 17]: 59 % of dose | Total % of dose (total radioactivity in sample), urine [1, 17]: 28 % of dose | Total % of dose (total radioactivity in sample), feces [1, 18]: 58.7 % of dose | Total % of dose (total radioactivity in sample), urine [1, 18]: 28.2 % of dose | percentage of dose in feces ([1]; male intact rats, 40 mg/kg): 40 % of dose and 39.6 % of dose | percentage of dose in urine ([1]; male intact rats, 40 mg/kg): 20 % of dose and 20.3 % of dose | Sum µmol equiv/L (integrated radioactive peaks) in plasma ([1]; male rats, 1 h): 20.3 µmol equiv/L | Total µmol equiv/L (total radioactivity) in plasma ([1]; male rats, 1 h, oral): 23.4 µmol equiv/L | % of total radioactivity in plasma ([1]; male rats, 1 h, oral 40 mg/kg): 78.2 % of total | Sum µmol equiv/L (integrated radioactive peaks) in plasma ([1]; male rats, 3 h): 13.6 µmol equiv/L | Total µmol equiv/L (total radioactivity) in plasma ([1]; male rats, 3 h, oral): 17.1 µmol equiv/L | % of total radioactivity in plasma ([1]; male rats, 3 h, oral 40 mg/kg): 66.8 % of total | Sum µmol equiv/L (integrated radioactive peaks) in plasma ([1]; male rats, 8 h): 13.7 µmol equiv/L | Total µmol equiv/L (total radioactivity) in plasma ([1]; male rats, 8 h, oral): 16.9 µmol equiv/L | % of total radioactivity in plasma ([1]; male rats, 8 h, oral 40 mg/kg): 70.9 % of total | concentration at 1 h ([1]; male, 40 mg/kg): 18.3 µM | concentration at 3 h ([1]; male, 40 mg/kg): 11.4 µM | concentration at 8 h ([1]; male, 40 mg/kg): 12 µM | radioactivity recovered in bile (mean) ([1]; orally dosed BDC female rats): 10.4% | radioactivity recovered in feces (mean) ([1]; orally dosed BDC female rats): 23.2% | radioactivity recovered in urine (mean) ([1]; orally dosed BDC female rats): 54.7% | radioactivity recovered in bile (mean) ([1]; orally dosed BDC male rats): 21.4% | radioactivity recovered in feces (mean) ([1]; orally dosed BDC male rats): 27.5% | radioactivity recovered in urine (mean) ([1]; orally dosed BDC male rats): 37.3% | share of radioactivity (integrated radiochromatographic peaks) in plasma ([1]; rats, oral 40 mg/kg, all time points (1, 3, 8 h)): > 67% | Drug-Related Exposure (%) ([2]; day 28, Female (125 mg/kg)): 76% | Drug-Related Exposure (%) ([2]; day 28, Female (250 mg/kg)): 74% | Drug-Related Exposure (%) ([2]; day 28, Female (500 mg/kg)): 57% | Drug-Related Exposure (%) ([2]; day 28, Male (125 mg/kg)): 78% | plasma concentration ([3]; 5 mg once daily): 28 nmol/L | plasma concentration ([3]; 10 mg once daily): 53 nmol/L | plasma concentration ([3]; 15 mg once daily): 86 nmol/L | percentage free drug in plasma [4]: 36.1 ± 1.0% | percentage free drug in plasma [5]: 22.0 ± 0.49% | percentage free drug in plasma [6]: 31.9 ± 0.50% | NOAEL at 3 month [7]: 125 mg/kg/day | NOAEL at 3 month [8]: 100 mg/kg/day | IC50 [9]: 1.5 nM | permeability [10]: high permeability | bioavailability [11]: good bioavailability | clearance [11]: moderate clearance | bioavailability [12]: good bioavailability | clearance [12]: moderate clearance

c1cc2c3c(c1)[C@H]1CCC[C@H]1CN3CCNC2 [vabicaserin]
exposure of the carbamoyl glucuronide metabolite relative to parent [13]: 60 fold
